In ChEMBL document CHEMBL1127600, “Mercaptoacyl amino acid inhibitors of atriopeptidase. 1. Structure-activity relationship studies of methionine and S-alkylcysteine derivatives” (J Med Chem, 1994):

Columns and labels:
Rattus norvegicus [1] = experiment: Tested for in vivo Antihypertensive activity in DOCA rat by giving subcutaneous dose of 30 mg/kg; type: functional
Summary of the method: (§1)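 Male Sprague-Dawley rats (100–150 g) had DOCA-Na hypertension induced and were used 17–21 days later if mean BP was >150 mmHg. Rats were not fasted. Mean BP was recorded after 90-min equilibration. Dosing was sc in TRIS buffer (2 mL/kg) or po in 0.4% aqueous methylcellulose (4 mL/kg). The maximum BP fall over 4 h versus vehicle controls was taken, averaged over four or more animals.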

Rattus norvegicus [2] = experiment: In vivo potentiation of ANF induced hypotension in rat, following subcutaneous dose of 30 mg/kg; type: functional
Summary of the method: (§2)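 Conscious male SHR (270–300 g) had caudal artery and jugular vein cannulae placed under ether. After at least 90 min of stabilization, ANF 103-125 or 99-126 was given as an iv bolus at a submaximal dose. 60–90 min later, drug or vehicle (0.2% aqueous methylcellulose with 20% Tris-HCl) was given sc. ANF was repeated 15 min after dosing, and the response was compared with vehicle controls. Values are means of four or more animals.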

Rattus norvegicus [3] = experiment: Tested for in vivo Antihypertensive activity in DOCA rat by giving peroral dose of 30 mg/kg; type: functional; conditions: route oral; summary of the method: as §1
[4] = target: T1, Angiotensin-converting enzyme (Oryctolagus cuniculus, UniProt P12822); experiment: Tested in vitro for its inhibitory activity against angiotensin converting enzyme
T1 sequence (P12822 whole entry): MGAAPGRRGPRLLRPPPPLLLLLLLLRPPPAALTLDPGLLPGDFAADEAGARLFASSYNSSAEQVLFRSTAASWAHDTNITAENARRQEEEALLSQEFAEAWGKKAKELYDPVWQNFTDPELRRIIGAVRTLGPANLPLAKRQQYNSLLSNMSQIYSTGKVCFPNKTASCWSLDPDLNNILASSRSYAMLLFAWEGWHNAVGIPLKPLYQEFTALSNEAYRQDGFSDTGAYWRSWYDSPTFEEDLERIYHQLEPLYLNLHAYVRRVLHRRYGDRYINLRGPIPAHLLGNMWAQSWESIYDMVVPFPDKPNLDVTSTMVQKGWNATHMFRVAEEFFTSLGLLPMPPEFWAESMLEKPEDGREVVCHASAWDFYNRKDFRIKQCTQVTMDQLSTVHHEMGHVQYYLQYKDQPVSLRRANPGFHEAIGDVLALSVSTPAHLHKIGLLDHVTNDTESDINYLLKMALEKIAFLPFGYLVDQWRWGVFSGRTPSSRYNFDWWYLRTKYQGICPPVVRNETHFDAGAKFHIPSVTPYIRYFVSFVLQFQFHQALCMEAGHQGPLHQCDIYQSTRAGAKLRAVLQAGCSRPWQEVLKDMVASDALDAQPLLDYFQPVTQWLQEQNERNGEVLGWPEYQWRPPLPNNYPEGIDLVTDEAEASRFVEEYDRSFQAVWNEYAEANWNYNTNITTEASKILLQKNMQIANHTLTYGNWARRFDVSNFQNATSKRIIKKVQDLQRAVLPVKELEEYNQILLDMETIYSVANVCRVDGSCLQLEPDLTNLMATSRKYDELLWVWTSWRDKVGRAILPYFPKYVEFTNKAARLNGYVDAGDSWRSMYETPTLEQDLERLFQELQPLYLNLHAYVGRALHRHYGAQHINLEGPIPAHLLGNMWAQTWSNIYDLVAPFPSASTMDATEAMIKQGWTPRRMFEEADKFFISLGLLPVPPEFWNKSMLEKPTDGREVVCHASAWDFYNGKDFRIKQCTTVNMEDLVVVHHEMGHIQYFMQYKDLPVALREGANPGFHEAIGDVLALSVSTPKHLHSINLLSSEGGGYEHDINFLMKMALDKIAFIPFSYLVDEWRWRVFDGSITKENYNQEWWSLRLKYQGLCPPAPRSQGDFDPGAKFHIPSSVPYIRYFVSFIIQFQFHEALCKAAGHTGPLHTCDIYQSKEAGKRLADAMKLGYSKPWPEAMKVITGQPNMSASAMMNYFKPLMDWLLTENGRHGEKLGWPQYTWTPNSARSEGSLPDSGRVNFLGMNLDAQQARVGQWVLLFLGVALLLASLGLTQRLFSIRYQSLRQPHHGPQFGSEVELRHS

Neprilysin [5] = target: T2, Neprilysin (Oryctolagus cuniculus, UniProt P08049); experiment: In vitro inhibitory activity against neutral endopeptidase (NEP)
T2 sequence (P08049 whole entry): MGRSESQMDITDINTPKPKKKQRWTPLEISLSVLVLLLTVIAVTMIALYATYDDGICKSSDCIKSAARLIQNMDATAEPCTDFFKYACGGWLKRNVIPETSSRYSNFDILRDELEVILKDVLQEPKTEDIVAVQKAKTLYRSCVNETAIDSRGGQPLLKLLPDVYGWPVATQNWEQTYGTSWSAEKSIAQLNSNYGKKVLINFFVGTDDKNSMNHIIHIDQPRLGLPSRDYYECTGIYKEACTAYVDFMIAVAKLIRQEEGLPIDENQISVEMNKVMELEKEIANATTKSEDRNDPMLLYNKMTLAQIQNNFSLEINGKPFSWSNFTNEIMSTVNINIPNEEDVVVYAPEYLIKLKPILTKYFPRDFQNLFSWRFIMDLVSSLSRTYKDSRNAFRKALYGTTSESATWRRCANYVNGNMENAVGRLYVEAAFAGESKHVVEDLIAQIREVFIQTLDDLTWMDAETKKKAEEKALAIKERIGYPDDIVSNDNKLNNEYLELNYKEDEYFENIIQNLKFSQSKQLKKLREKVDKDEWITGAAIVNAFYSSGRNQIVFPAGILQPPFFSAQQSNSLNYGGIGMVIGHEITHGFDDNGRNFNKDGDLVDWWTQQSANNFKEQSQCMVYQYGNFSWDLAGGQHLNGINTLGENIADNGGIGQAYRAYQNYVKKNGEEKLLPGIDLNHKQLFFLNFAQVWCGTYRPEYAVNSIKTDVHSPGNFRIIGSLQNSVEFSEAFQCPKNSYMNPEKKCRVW
Summary of the method: (§3)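 Purified rabbit kidney NEP (EC 24.11) was the enzyme source, with [³H]Leu-enkephalin as the substrate.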

Neprilysin [6] = target: T2, Neprilysin; experiment: Ttested for its inhibitory activity against neutral endopeptidase (NEP); summary of the method: as §3
Rattus norvegicus [7] = experiment: Tested for in vivo Antihypertensive activity in DOCA rat by giving subcutaneous dose of 3 mg/kg; type: functional; summary of the method: as §1
Rattus norvegicus [8] = experiment: Tested for in vivo Antihypertensive activity in DOCA rat by giving peroral dose of 1 mg/Kg; type: functional; summary of the method: as §1
Rattus norvegicus [9] = experiment: Tested for in vivo Antihypertensive activity in DOCA rat by giving peroral dose of 10 mg/kg; type: functional; conditions: route oral; summary of the method: as §1
Rattus norvegicus [10] = experiment: In vivo potentiation of ANF Induced Hypotension in rat was determined by giving peroral dose of 10 mg/kg; type: functional; conditions: route oral
Rattus norvegicus [11] = experiment: Tested for in vivo Antihypertensive activity in DOCA rat by giving subcutaneous dose of 1 mg/kg; type: functional; summary of the method: as §1
Rattus norvegicus [12] = experiment: In vivo potentiation of ANF Induced Hypotension in rat was determined by giving subcutaneous dose of 10 mg/kg; type: functional; summary of the method: as §2
Rattus norvegicus [13] = experiment: In vivo potentiation of ANF Induced Hypotension in rat was determined by giving subcutaneous dose of 90 mg/kg ANF; type: functional
Rattus norvegicus [14] = experiment: Tested for in vivo Antihypertensive activity in DOCA rat by giving subcutaneous dose of 10 mg/kg; type: functional; summary of the method: as §1
Rattus norvegicus [15] = experiment: Tested for in vivo Antihypertensive activity in DOCA rat by giving peroral dose of 3 mg/Kg; type: functional; summary of the method: as §1

Row | Compound | Delta blood pressure (Rattus norvegicus [1]) [mmHg] | Delta blood pressure (Rattus norvegicus [2]) [mmHg] | Delta blood pressure (Rattus norvegicus [3]) [mmHg] | IC50 [4] [nM] | IC50 (Neprilysin [5]) [nM] | further results
1 | Cc1ccc(CSC[C@@H](NC(=O)[C@H](CS)Cc2ccccc2)C(=O)O)cc1 | 33 | 48 | 28 | 1200 | 20 | 
2 | COc1ccc(CSC[C@@H](NC(=O)[C@H](CS)Cc2ccccc2)C(=O)O)cc1 |  | 23 | 0 |  |  | IC50 (Neprilysin [6]): 17 nM
3 | CSCC[C@@H](NC(=O)[C@@H](CS)Cc1ccccc1C)C(=O)O |  |  |  | 100 | 7 | Delta blood pressure (Rattus norvegicus [7]): 43 mmHg; Delta blood pressure (Rattus norvegicus [8]): 24 mmHg
4 | CC(C)(C)SC[C@@H](NC(=O)[C@@H](CS)Cc1ccccc1)C(=O)O |  | 25 | 17 | 170 | 49 | 
5 | Cc1ccc(CSC[C@@H](NC(=O)[C@H](CS)Cc2ccccc2)C(N)=O)cc1 |  | 17 |  |  | > 300 | Delta blood pressure (Rattus norvegicus [7]): 17 mmHg; Delta blood pressure (Rattus norvegicus [9]): 46 mmHg
6 | CC(=O)SC[C@H](Cc1ccccc1)C(=O)N[C@H](CSCc1ccc(C)cc1)C(=O)O |  |  |  |  |  | Delta blood pressure (Rattus norvegicus [10]): 20 mmHg
7 | CSC[C@@H](NC(=O)[C@@H](CS)Cc1ccccc1)C(=O)O |  | 30 | 0 | 77 | 1.5 | 
8 | CSCC[C@@H](NC(=O)C(CS)Cc1ccccc1)C(=O)O (some centres undefined) | 42 | 25 | 18 | 120 | 4 | 
9 | C[C@H](CS)C(=O)N[C@H](CSCc1ccccc1)C(=O)O | 0 | 19 |  | 58 | 46 | 
10 | CSCC[C@@H](NC(=O)[C@@H](CSC(C)=O)Cc1ccccc1)C(=O)O | 48 |  |  |  |  | 
11 | Cc1ccc(CSC[C@@H](NC(=O)[C@@H](CS)Cc2cccc3ccccc23)C(=O)O)cc1 |  | 0 | 33 | > 1000 | 2 | Delta blood pressure (Rattus norvegicus [7]): 26 mmHg; Delta blood pressure (Rattus norvegicus [11]): 47 mmHg; Delta blood pressure (Rattus norvegicus [9]): 8 mmHg
12 | CC(=O)SC[C@@H](Cc1ccccc1)C(=O)N[C@H](CSCc1ccc(C)cc1)C(=O)O | 48 |  |  |  |  | Delta blood pressure (Rattus norvegicus [12]): 42 mmHg
13 | CSCC[C@@H](NC(=O)C1(CS)CCCC1)C(=O)O | 24 |  |  | 700 | 3.5 | 
14 | Cc1ccc(CSC[C@@H](NC(=O)[C@@H](CS)Cc2ccccc2)C(=O)O)cc1C |  | 23 |  |  |  | IC50 (Neprilysin [6]): 370 nM
15 | O=C(N[C@H](CSCc1ccccc1)C(=O)O)[C@@H](CS)Cc1ccc(Cl)cc1 |  | 19 | 20 | 44 | 3 | 
16 | Cc1ccc(CSC[C@@H](NC(=O)[C@@H](CS)Cc2ccccc2)C(=O)O)cc1 | 17 | 48 |  | 19 | 11 | 
17 | CSCC[C@@H](NC(=O)[C@@H](CSC(=O)c1ccccc1)Cc1ccccc1)C(N)=O | 0 |  |  |  |  | 
18 | CC(=O)SC[C@H](Cc1ccccc1)C(=O)N[C@H](CSCc1ccc(C)cc1)C(N)=O |  |  |  |  |  | Delta blood pressure (Rattus norvegicus [12]): 0 mmHg; Delta blood pressure (Rattus norvegicus [9]): 0 mmHg
19 | O=C(N[C@H](CSCc1ccccc1)C(=O)O)[C@H](CS)Cc1ccccc1 | 55 |  |  | > 1000 | 32 | Delta blood pressure (Rattus norvegicus [13]): 45 mmHg; Delta blood pressure (Rattus norvegicus [14]): 21 mmHg
20 | CSCC[C@@H](NC(=O)[C@@H](CSC(C)=O)Cc1ccccc1)C(N)=O |  | 23 |  |  |  | Delta blood pressure (Rattus norvegicus [15]): 39 mmHg
21 | O=C(N[C@H](CSCc1ccccc1)C(=O)O)[C@@H](CS)Cc1ccccc1 | 30 |  |  | 24 | 9 | Delta blood pressure (Rattus norvegicus [2]; 30 mg/kg): 35 mmHg; Delta blood pressure (Rattus norvegicus [14]): 17 mmHg
22 | CSCC[C@@H](NC(=O)C(CSC(C)=O)Cc1ccccc1)C(=O)N1CCCCC1 (some centres undefined) |  | 38 |  |  |  | Delta blood pressure (Rattus norvegicus [7]): 3 mmHg; Delta blood pressure (Rattus norvegicus [14]): 32 mmHg
23 | O=C(N[C@H](CSCc1ccccc1)C(=O)O)C(CS)Cc1ccccc1 (single isomer, unassigned) |  |  | 18 | 1250 | 14 | Delta blood pressure (Rattus norvegicus [2]; 30 mg/kg): 19 mmHg
